Laboratory results: ChEMBL document CHEMBL4725282, “Discovery of a Conformationally Constrained Oxazolidinone with Improved Safety and Efficacy Profiles for the Treatment of Multidrug-Resistant Tuberculosis” (J Med Chem, 2020)

Experiments:
[1] = Genotoxicity in CHO-WBL cells assessed as chromosome aberration at 90 to 397.1 ug/ml incubated for 3 hrs followed by compound washout and measured after 17 hrs in presence of S9 fraction by Giemsa staining based; type: toxicity, subcellular, Cricetulus griseus; settings: chinese hamster, s9, 3 h, dose 90-397.1 µg/ml
In short: (§1)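 CHO-WBL cells in McCoy's 5A with 10% FBS, seeded 20-24 h before treatment. Compound in DMSO, with or without serum-free S-9 mix. Treatment either 3 h, then HBSS wash and 17 h further culture, or 20 h; harvest at 20 h from treatment start. Colcemid 0.1 μg/mL for the final 2 h, hypotonic KCl, methanol:acetic acid fixation, Giemsa stain. 300 metaphases per concentration (150 per duplicate flask) scored.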

[2] = Toxicity in female Sprague-Dawley rat assessed as change in reticulocyte level at 150 mg/kg/day, po administered for 4 weeks followed by 2 week recovery period (Rvb =2.85 +/- 0.53 %); type: organism-based; settings: in vivo, 672 h
[3] = Toxicity in female Sprague-Dawley rat assessed as change in hematocrit level at 50 mg/kg/day, po administered for 4 weeks followed by 2 week recovery period (Rvb =41.1 +/- 1.4 %); type: organism-based; settings: in vivo, 672 h
[4] = Toxicity in male Sprague-Dawley rat assessed as change in hematocrit level at 150 mg/kg/day, po administered for 4 weeks followed by 2 week recovery period (Rvb =45.2 +/- 1.7 %); type: organism-based; settings: in vivo, 672 h
[5] = tested on: Mycobacterium tuberculosis; assay: Antitubercular activity against Mycobacterium tuberculosis H37Rv infected in Balb/c mouse assessed as lung bacterial burden by measuring colony forming unit at 100 mg/kg/day, po administered via gavage 5 times per week for 3 weeks starting from 10 days post-infection and measured 24 hrs post last dose (reference value: 7.102 +/- 0.152 log10CFU); type: functional; settings: time 22 day
In short: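 Female SPF BALB/c mice, 6 per group, aerosol-infected with M. tuberculosis H37Rv to deposit 50-100 bacilli per lung. Compound suspended in 0.5% CMC, given by oral gavage from day 10 post-infection, 5 times per week for 3 weeks; controls got 0.5% CMC. Lungs harvested the day after the last dose, homogenised, diluted in HBSS, plated on 7H11 agar in duplicate, incubated 3 weeks at 37 °C. Result expressed as mean log10 CFU; t-test versus control.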

[6] = Toxicity in female Sprague-Dawley rat assessed as ophthalmic changes at 50 to 450 mg/kg/day, po administered for 4 weeks followed by 2 week recovery period; type: organism-based; settings: in vivo, 1008 h, dose 50-450 mg/kg/day, time 6 weeks
In short: (§2)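 SD rats, 6-7 weeks old (96 in total), split into vehicle, 50, 150 and 450 mg/kg/day groups of 12 females and 12 males each, given oral doses once daily for 4 weeks, then 2 weeks of recovery. Mortality, body weight, food intake, eyes, urine and neuropsychic signs were observed. Organ and bone marrow histopathology was done on 8 rats per sex per group after the last dose and on the remaining 4 per sex after 14 days of recovery.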

[7] = Toxicity in female Sprague-Dawley rat assessed as changes in neuropsychic symptoms at 50 to 450 mg/kg/day, po administered for 4 weeks followed by 2 week recovery period measured during last 24 hrs of recovery period; type: organism-based; settings: in vivo, 672 h, dose 50-450 mg/kg/day; in short: as §2
[8] = Toxicity in male Sprague-Dawley rat assessed as abnormalities in urine at 50 to 450 mg/kg/day, po administered for 4 weeks measured within last 7 days of treatment period; type: organism-based; settings: in vivo, 672 h, dose 50-450 mg/kg/day; in short: as §2
[9] = Toxicity in male Sprague-Dawley rat assessed as change in mean corpuscular volume at 450 mg/kg/day, po administered for 4 weeks followed by 2 week recovery period (Rvb =57.5 +/- 2.0 fL); type: organism-based; settings: in vivo, 672 h
[10] = Clearance in Balb/c mouse at 2.5 mg/kg, iv by LC-MS/MS analysis; type: ADME, organism-based; settings: in vivo
In short: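 Female BALB/c mice (20–25 g), five per route. Oral dose 25 mg/kg in 0.5% carboxymethyl cellulose; i.v. dose 2.5 mg/kg in 10% DMSO/physiological saline. Blood sampled 5 min–72 h after p.o. and 2 min–48 h after i.v. Analyte quantified by LC/MS/MS (ESI positive, C18, isocratic methanol/water). Parameters from non-compartmental analysis.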

[11] = Toxicity in male Sprague-Dawley rat assessed as change in mean platelet volume at 150 mg/kg/day, po administered for 4 weeks followed by 2 week recovery period (Rvb =7.0 +/- 0.4 fL); type: organism-based; settings: in vivo, 672 h
[12] = Toxicity in female Sprague-Dawley rat assessed as change in mean platelet volume at 150 mg/kg/day, po administered for 4 weeks followed by 2 week recovery period (Rvb =7.1 +/- 0.5 fL); type: organism-based; settings: in vivo, 672 h
[13] = Toxicity in male Sprague-Dawley rat assessed as change in mean platelet volume at 450 mg/kg/day, po administered for 4 weeks followed by 2 week recovery period (Rvb =7.0 +/- 0.4 fL); type: organism-based; settings: in vivo, 672 h
[14] = Stability in human liver microsome at 1 uM measured after 30 mins in absence of NADPH by LC-MS/MS analysis; type: ADME; settings: liver microsomes, read-out: Stabilty
In short: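 Liver microsomes (male CD-1 mouse or pooled human), 1 mg/mL protein, compound 1 µM, 37°C with shaking. Started with 1 mM NADPH or run without cofactor. Quenched with ice-cold ACN/MeOH containing internal standard. Parent quantified by LC-MS/MS; 30 min concentration normalised to time zero.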

[15] = Toxicity in female Sprague-Dawley rat assessed as change in white blood cell count at 50 mg/kg/day, po administered for 4 weeks followed by 2 week recovery period (Rvb =3.61 +/- 0.75 10^9/L); type: organism-based; settings: in vivo, 672 h
Cytochrome P450 2C9 = Cytochrome P450 2C9 (Homo sapiens, UniProt P11712); assay: Inhibition of CYP2C9 in human liver microsomes after 20 mins by LC-MS/MS analysis; type: ADME
[16] = Toxicity in male Sprague-Dawley rat assessed as change in white blood cell count at 150 mg/kg/day, po administered for 4 weeks followed by 2 week recovery period (Rvb =6.12 +/- 1.10 10^9/L); type: organism-based; settings: in vivo, 672 h
In short: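 SD rats aged 6-7 weeks, 24 per group (12 female, 12 male): vehicle, 50, 150 or 450 mg/kg/day given orally once daily for 4 weeks, then 2-week recovery. 8 per sex per group dissected after the last dose and 4 per sex after 14-day recovery. Hematology included WBC count, reported as mean ± SD (n = 12), compared with vehicle.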

[17] = Toxicity in male Sprague-Dawley rat assessed as change in red blood cell count at 450 mg/kg/day, po administered for 4 weeks followed by 2 week recovery period (Rvb =7.86 +/- 0.32 10^12/L); type: organism-based; settings: in vivo, 672 h
[18] = Genotoxicity in CHO-WBL cells assessed as chromosome aberration at 20 to 150 ug/ml measured after 20 hrs in absence of S9 fraction by Giemsa staining based; type: toxicity, cell-based, Cricetulus griseus; settings: chinese hamster, dose 20-150 µg/ml; in short: as §1
[19] = Toxicity in female Sprague-Dawley rat assessed as histopathological changes at 50 to 450 mg/kg/day, po administered for 4 weeks followed by 2 week recovery period; type: organism-based; settings: in vivo, 672 h, dose 50-450 mg/kg/day; in short: as §2
[20] = Toxicity in female Sprague-Dawley rat assessed as ophthalmic changes at 50 to 450 mg/kg/day, po administered for 4 weeks measured within 7 days of post last dose; type: organism-based; settings: in vivo, 672 h, dose 50-450 mg/kg/day; in short: as §2
[21] = Toxicity in female Sprague-Dawley rat assessed as change in hematocrit level at 150 mg/kg/day, po administered for 4 weeks followed by 2 week recovery period (Rvb =41.1 +/- 1.4 %); type: organism-based; settings: in vivo, 672 h

Sequence of Cytochrome P450 2C9 (P11712 whole entry): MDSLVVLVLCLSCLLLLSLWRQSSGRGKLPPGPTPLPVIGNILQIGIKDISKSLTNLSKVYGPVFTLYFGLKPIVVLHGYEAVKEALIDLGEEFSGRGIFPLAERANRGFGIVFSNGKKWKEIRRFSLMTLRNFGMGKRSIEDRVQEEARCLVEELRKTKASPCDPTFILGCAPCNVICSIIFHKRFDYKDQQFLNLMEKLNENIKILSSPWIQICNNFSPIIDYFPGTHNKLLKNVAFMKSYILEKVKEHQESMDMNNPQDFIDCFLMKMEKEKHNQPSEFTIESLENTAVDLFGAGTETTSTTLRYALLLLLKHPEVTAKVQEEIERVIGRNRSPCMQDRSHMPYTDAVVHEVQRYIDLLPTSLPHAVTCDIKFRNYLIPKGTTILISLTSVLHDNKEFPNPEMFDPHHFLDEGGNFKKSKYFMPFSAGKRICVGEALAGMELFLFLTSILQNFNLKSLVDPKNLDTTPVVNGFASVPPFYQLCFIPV

CC(=O)NC[C@@H]1OC(=O)N2c3cc(F)c(N4CC[S+]([O-])CC4)cc3OC[C@@H]12
Activity [1]: Non-Toxic

CC(=O)NC[C@@H]1OC(=O)N2c3cc(F)c(N4CCSCC4)cc3OC[C@@H]12
Activity [2]: 2.89%
Activity [3]: 38.7%
Activity [4]: 44.5%
Activity [5]: 1.954 log10CFU
Activity [6]: Non-Toxic
Activity [7]: Non-Toxic
Activity [8]: Non-Toxic
Activity [9]: 58.7 fL
clearance [10]: 36.5 mL/min/kg
Activity [11]: 7 fL
Activity [12]: 7.4 fL
Activity [13]: 6.9 fL
remaining at 0.5 h, 1 µM [14]: 81.5%
Activity [15]: 4.2 10^9/L
IC50 (Cytochrome P450 2C9): > 50 µM
Activity [16]: 6.11 10^9/L
Activity [17]: 7.46 10^12/L
Activity [18]: Non-Toxic
Activity [19]: Non-Toxic
Activity [20]: Non-Toxic
Activity [21]: 37.4%
